Molecules are shown by their SMILES.

T1 sequence (P19838 whole entry, looked up): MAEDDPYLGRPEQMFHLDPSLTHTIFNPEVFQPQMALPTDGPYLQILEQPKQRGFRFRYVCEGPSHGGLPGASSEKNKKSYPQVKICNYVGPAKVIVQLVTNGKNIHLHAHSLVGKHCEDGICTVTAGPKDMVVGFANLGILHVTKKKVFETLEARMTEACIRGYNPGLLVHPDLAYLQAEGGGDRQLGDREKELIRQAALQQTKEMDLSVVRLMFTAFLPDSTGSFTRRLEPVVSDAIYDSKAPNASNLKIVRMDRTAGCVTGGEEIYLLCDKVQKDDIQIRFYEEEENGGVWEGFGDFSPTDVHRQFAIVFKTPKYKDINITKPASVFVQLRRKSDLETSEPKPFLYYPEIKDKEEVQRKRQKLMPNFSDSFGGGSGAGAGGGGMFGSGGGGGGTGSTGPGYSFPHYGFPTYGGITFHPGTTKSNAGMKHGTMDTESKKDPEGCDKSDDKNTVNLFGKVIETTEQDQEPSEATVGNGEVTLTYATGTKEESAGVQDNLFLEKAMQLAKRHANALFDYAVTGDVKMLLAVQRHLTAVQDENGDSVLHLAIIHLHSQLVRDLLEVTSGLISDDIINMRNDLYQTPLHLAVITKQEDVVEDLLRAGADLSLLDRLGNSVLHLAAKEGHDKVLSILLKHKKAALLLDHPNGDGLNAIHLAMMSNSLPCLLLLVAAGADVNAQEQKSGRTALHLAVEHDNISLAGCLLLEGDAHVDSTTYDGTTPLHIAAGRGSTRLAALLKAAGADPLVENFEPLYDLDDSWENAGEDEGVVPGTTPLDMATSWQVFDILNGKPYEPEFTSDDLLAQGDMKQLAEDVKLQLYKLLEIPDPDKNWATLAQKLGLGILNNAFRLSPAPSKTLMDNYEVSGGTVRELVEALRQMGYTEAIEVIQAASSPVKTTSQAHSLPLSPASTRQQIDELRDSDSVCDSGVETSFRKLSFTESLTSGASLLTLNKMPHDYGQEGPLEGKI
T1 sequence (Q00653 whole entry, looked up): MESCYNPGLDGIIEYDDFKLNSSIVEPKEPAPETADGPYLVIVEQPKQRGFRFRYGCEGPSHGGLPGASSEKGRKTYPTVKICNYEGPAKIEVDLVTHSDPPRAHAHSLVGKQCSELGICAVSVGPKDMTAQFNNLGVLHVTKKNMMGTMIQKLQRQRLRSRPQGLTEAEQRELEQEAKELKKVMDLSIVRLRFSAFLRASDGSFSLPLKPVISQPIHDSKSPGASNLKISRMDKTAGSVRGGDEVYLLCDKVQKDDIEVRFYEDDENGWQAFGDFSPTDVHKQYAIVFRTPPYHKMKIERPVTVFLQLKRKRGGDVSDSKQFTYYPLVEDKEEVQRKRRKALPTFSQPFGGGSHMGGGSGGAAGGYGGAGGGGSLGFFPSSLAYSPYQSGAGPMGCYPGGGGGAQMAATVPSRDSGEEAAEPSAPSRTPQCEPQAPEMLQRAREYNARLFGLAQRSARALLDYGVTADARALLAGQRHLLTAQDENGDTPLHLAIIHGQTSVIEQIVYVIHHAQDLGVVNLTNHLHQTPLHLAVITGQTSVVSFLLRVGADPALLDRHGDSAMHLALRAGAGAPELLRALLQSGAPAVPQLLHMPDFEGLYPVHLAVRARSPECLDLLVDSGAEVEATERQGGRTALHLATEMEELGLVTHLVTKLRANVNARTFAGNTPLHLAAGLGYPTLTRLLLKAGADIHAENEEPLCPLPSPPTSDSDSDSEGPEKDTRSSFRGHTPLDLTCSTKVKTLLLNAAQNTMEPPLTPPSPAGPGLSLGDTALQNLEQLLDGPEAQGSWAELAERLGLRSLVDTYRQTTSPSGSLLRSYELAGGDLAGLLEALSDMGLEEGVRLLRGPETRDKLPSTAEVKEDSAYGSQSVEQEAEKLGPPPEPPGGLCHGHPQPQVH
T1 sequence (Q04206 whole entry, looked up): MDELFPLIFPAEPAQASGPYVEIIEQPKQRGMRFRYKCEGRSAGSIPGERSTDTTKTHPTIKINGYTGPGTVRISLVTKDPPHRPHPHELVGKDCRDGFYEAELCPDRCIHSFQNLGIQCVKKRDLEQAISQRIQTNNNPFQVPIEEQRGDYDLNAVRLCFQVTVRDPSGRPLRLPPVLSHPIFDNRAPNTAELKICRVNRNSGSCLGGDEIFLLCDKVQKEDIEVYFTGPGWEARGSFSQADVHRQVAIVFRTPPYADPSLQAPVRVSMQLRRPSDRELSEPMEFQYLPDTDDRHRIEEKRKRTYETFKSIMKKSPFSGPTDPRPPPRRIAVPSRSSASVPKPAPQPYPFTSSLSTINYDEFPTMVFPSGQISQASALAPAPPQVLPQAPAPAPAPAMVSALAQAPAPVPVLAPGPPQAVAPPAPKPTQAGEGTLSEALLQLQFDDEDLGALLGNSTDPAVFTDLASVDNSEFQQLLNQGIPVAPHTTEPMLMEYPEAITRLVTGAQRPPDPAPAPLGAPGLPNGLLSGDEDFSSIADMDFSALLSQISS

The target in one assay is T1, Nuclear factor NF-kappa-B complex (Homo sapiens) (UniProt Q00653+P19838+Q04206). Briefly: (§1) Concentration required for complete inhibition of Nuclear factor kappa B DNA binding. Format: protein-complex assay. The method, boiled down:
(§2)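 Jurkat T cells (RPMI 1640, 10% FCS, penicillin/streptomycin) pretreated 1 h with sesquiterpene lactone, first at 10, 20, 50, 100 μM, then 1–5 μM or 200–300 μM as needed. Stimulated 1 h with 200 U/mL TNF-α. Total extracts (Totex high-salt buffer) analysed by EMSA with ³²P-labeled NF-κB oligonucleotide, 25 min at room temperature. IC100 is the lowest tested level fully blocking binding; intermediate values assigned the higher level. Each experiment reproduced at least once.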
With `C=C1C(=O)O[C@@H]2[C@H]3C(C)=C(Cl)C(=O)C3=C(C)CC[C@@H]12`, the IC100 is 20 µM.
The molecule `C=C1C(=O)O[C@@H]2/C=C(/COC(=O)C(C)C)CC/C=C(/CO)C(=O)C[C@@H]12` registered an IC100 of 12.5 µM.
On the same count and under the same terms, as for `C=C1C(=O)O[C@@H]2/C=C(/COC(=O)CC(C)C)CC/C=C(/CO)C(=O)C[C@@H]12` (stereo in doubt; 3), the figure is 12.5 µM.
Molecule `C=C1C(=O)O[C@@H]2C[C@@]3(C)[C@H](O)CC[C@@](O)(COC(=O)C(C)C)[C@@H]3C[C@H]12` displayed an IC100 of 200 µM.
`C=C(C)C(=O)O[C@H]1[C@H]2C(=C)C(=O)O[C@@H]2/C=C(/COC(C)=O)CC/C=C(/C=O)[C@@H]1O`: the IC100 came out at 5 µM.
In turn, `C=C1C(=O)C=C2[C@H]1C[C@@H]1C(=C)C(=O)O[C@@H]1C[C@@H]2C` had an IC100 of 10 µM.
Same read-out and setting: as for `C=C1C(=O)O[C@@H]2/C=C(/C)[C@]3(O)O[C@@](C)(C[C@@H]3OC)C[C@@H](OC(=O)C(C)C)[C@@H]12`, the figure is 200 µM; as for `C=C1C(=O)O[C@@H]2C[C@@H](C)[C@@H]3[C@@H](OC(C)=O)C[C@@H](O)[C@@]3(C)C[C@H]12`, 200 µM; as for `C=C(C)C(=O)O[C@H]1[C@H]2C(=C)C(=O)O[C@@H]2/C=C(/C)CC/C=C(/C=O)[C@@H]1O`, 10 µM.
In turn, `C=C1C(=O)O[C@H]2C/C(CO)=C\CC/C(COC(=O)C(C)CO)=C\C[C@H]12` (stereo not given in full) returned an IC100 of 100 µM.
On the same count and under the same terms, the figure for `C=C1C(=O)O[C@@H]2/C=C(/C)CC/C=C(/C)C[C@@H](OC(=O)C=C(CO)CO)[C@@H]12` is 20 µM; for `C=C1C(=O)O[C@@H]2C[C@@]3(C)[C@H](O)CC[C@](O)(COC(=O)C(C)C)[C@@H]3C[C@H]12` it is 200 µM.
Molecule `C=C1C(=O)C=C2[C@H]1C[C@@H]1C(=C)C(=O)O[C@H]1C[C@@H]2C` came in with an IC100 of 5 µM.
Consider `C=C1C(=O)OC2/C=C(/C)CC/C=C(/C)[C@@H](OC(C)=O)C[C@@H]12` (stereo not given in full), for which the IC100 was 200 µM.
On to `C=C1[C@@H]2[C@H]3OC(=O)C(=C)[C@@H]3CCC(=C)[C@@H]2C[C@@H]1OC(=O)C=C(C)C`, for which the IC100 worked out at 200 µM.
Molecule `C=C1C(=O)O[C@@H]2[C@H]3C(C)=CC(=O)C3=C(C)C[C@@H](OC(=O)[C@]3(C)O[C@@H]3C)[C@@H]12` returned an IC100 of 20 µM.
`C=C1C(=O)O[C@@H]2/C=C(/C)CC/C=C(/C)CC[C@@H]12` registered an IC100 of 50 µM.
Molecule `C=C1C(=O)O[C@@H]2/C=C(/CO)C3=CC(=O)[C@@](C)(C[C@@H](OC(=O)/C(C)=C/C)[C@@H]12)O3` yielded an IC100 of 5 µM.
The molecule `C=C1C(=O)O[C@]23C[C@H]1CCC(CO)=C2C(=O)C=C3C` had an IC100 of 50 µM.
`C=C1C(=O)O[C@@H]2[C@H]3C(C)=CC[C@H](O)[C@]3(C)CC[C@@H]12` gave an IC100 of 300 µM.
On to `C=C1C(=O)O[C@@H]2C[C@@]3(C)[C@H](OC(C)=O)CC[C@](O)(COC(=O)C(C)C)[C@@H]3C[C@H]12`, for which the IC100 amounted to 100 µM.
`C=C1C(=O)O[C@@H]2C[C@@H](C)[C@@H]3C=CC(=O)[C@@]3(C)[C@@H](OC(=O)C(C)C)[C@H]12` had an IC100 of 20 µM.
Same read-out and setting: the figure for `C=C1C(=O)OC2C[C@@H](C)[C@@H]3C=CC(=O)[C@@]3(C)[C@H](O)[C@H]12` (single isomer, unassigned) is 20 µM; for `C=C1C(=O)O[C@@H]2[C@H]3C(C)=CC(=O)C3=C(C)CC[C@@H]12` it is 50 µM; for `C=C1C(=O)O[C@H]2[C@H]1[C@H](OC(=O)[C@@]1(C)O[C@H]1C)[C@@H](OC(C)=O)/C(C(=O)OC)=C\CC[C@@]1(C)O[C@@H]21` it is 10 µM.
`C=C1C(=O)O[C@@H]2C[C@@]3(C)CC(=O)C(OC(C)=O)=C(C)C3C[C@H]12` (stereo not given in full): the IC100 was 100 µM.
In turn, `C=C1C(=O)O[C@]23C[C@H]1CCC(COC(C)=O)=C2C(=O)C=C3C` showed an IC100 of 100 µM.
`C=C1C(=O)O[C@@H]2C[C@@H](C)[C@@H]3C=CC(=O)[C@@]3(C)[C@@H](O)[C@H]12` returned an IC100 of 10 µM.
With `C=C1C(=O)O[C@@H]2C[C@@]3(C)[C@H](O)CC=C(COC(=O)C(C)C)[C@@H]3C[C@H]12`, the IC100 was determined as 50 µM.
Take `C=C1C(=O)O[C@@H]2C[C@@H](C)[C@@H]3CCC(=O)[C@@]3(C)C[C@H]12`: the IC100 is 50 µM.
With `C=C1C(=O)OC2[C@H]3O[C@]3(C)CC/C=C(/C)CC[C@@H]12` (stereo not given in full), the IC100 came out at 20 µM.

The next assay deals with T1, Nuclear factor NF-kappa-B complex (Homo sapiens). The description is as §1. Format: protein-complex assay. More on the design: unit not given here. The essentials:
as §2
In the case of `C=C1C(=O)O[C@@H]2[C@H]3C(C)=C(Cl)C(=O)C3=C(C)CC[C@@H]12`, the pIC100 is -1.3.
Still for that read-out and setting: the figure for `C=C1C(=O)O[C@@H]2/C=C(/COC(=O)C(C)C)CC/C=C(/CO)C(=O)C[C@@H]12` is -1.09.
The molecule `C=C1C(=O)O[C@@H]2/C=C(/COC(=O)CC(C)C)CC/C=C(/CO)C(=O)C[C@@H]12` (stereo in doubt; 3) had a pIC100 of -1.09.
As to `C=C(C)C(=O)O[C@H]1[C@H]2C(=C)C(=O)O[C@@H]2/C=C(/COC(C)=O)CC/C=C(/C=O)[C@@H]1O`, the pIC100 is -0.69.
With `C=C1C(=O)C=C2[C@H]1C[C@@H]1C(=C)C(=O)O[C@@H]1C[C@@H]2C`, the pIC100 was -1.
In the case of `C=C1C(=O)O[C@@H]2/C=C(/C)[C@]3(O)O[C@@](C)(C[C@@H]3OC)C[C@@H](OC(=O)C(C)C)[C@@H]12`, the pIC100 was -2.3.
Consider `C=C(C)C(=O)O[C@H]1[C@H]2C(=C)C(=O)O[C@@H]2/C=C(/C)CC/C=C(/C=O)[C@@H]1O`, for which the pIC100 is -1.
For `C=C1C(=O)O[C@H]2C/C(CO)=C\CC/C(COC(=O)C(C)CO)=C\C[C@H]12` (stereo not given in full), the pIC100 is -2.
Molecule `C=C1C(=O)O[C@@H]2/C=C(/C)CC/C=C(/C)C[C@@H](OC(=O)C=C(CO)CO)[C@@H]12` registered a pIC100 of -1.
With `C=C1C(=O)C=C2[C@H]1C[C@@H]1C(=C)C(=O)O[C@H]1C[C@@H]2C`, the pIC100 is -0.69.
Take `C=C1C(=O)OC2/C=C(/C)CC/C=C(/C)[C@@H](OC(C)=O)C[C@@H]12` (stereo not given in full): the pIC100 was -2.3.
Still for that read-out and setting: the figure for `C=C1[C@@H]2[C@H]3OC(=O)C(=C)[C@@H]3CCC(=C)[C@@H]2C[C@@H]1OC(=O)C=C(C)C` is -2.3; for `C=C1C(=O)O[C@@H]2[C@H]3C(C)=CC(=O)C3=C(C)C[C@@H](OC(=O)[C@]3(C)O[C@@H]3C)[C@@H]12` it is -1.3.
The same measure, in the same setting: the figure for `C=C1C(=O)O[C@@H]2/C=C(/CO)C3=CC(=O)[C@@](C)(C[C@@H](OC(=O)/C(C)=C/C)[C@@H]12)O3` is -0.69.

Values taken from ChEMBL document CHEMBL1139436, “Quantitative structure-activity relationship of sesquiterpene lactones as inhibitors of the transcription factor NF-kappaB” (J Med Chem, 2004).
